Values after ≈ are worked out from the molar mass of the structure shown. “Also recorded” adds a separate entry of the source. Where two headings read alike, the source gives them in different places. *1 amine or outer side, *2 acyl side, *3 side chain or, on linkers, in order; H or OH if unused. Where a SMILES comes first, the peptide text is derived from it. Bridges are numbered along the chain shown (N, C = ends). [ ]: non-standard residue; d: D form. X1 = CC(C)CCCCCCCCC[C@H](CC(=O)[*:1])O[*:2]
Experiments:
SA 366 = assay: Microbroth dilution MIC, SA 366; format: cell-based, S. aureus; details: SA 366 (MDR), triplicate
Procedure, shortened: (§1)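 Surfactin was dissolved in sterile distilled water and tested by broth microdilution in MH broth. Strains were a reference strain and MALDI-TOF-identified clinical isolates from diabetic foot ulcers. MIC was the lowest concentration without visible growth. For MBC, 10 µL from clear wells was plated on MH agar for 24 h at 37 °C, and MBC was the lowest concentration giving no colonies. Tests were run in triplicate.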

SA 452 [1] = test system: SA 452
icaD = details: cited from earlier work
S. aureus biofilm = details: ref 28 (Liu et al), cited from earlier work
[2] = test system: standard and clinical strains of Staphylococcus aureus; assay: MIC and MBC by microbroth dilution, all selected strains; format: cell-based
Procedure, shortened: as §1

icaA = details: cited from earlier work
ATCC 25923 [3] = test system: ATCC 25923
[4] = test system: ATCC 25923 biofilm formation; assay: Biofilm inhibition assay; format: cell-based, S. aureus
Procedure, shortened: (§2)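 Overnight cultures were diluted in TSB containing serial surfactin dilutions (1/64×MIC to 2×MIC) to 1×10^6 CFU/mL and grown in triplicate wells for 24 h at 37 °C. Wells were washed three times with PBS and stained with 0.5% crystal violet for 20 min. After air-drying, stain was solubilised in 95% ethanol for 20 min at room temperature and OD570 was read.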

sortaseA = details: S. aureus; cited from earlier work
[5] = test system: S. aureus (ATCC 25923 and MRSA SA 452); assay: Mutant prevention / resistance selection, both strains; format: cell-based; details: S. aureus
Procedure, shortened: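 Strains were grown 24 h in MH broth, centrifuged at 4000×g for 10 min and resuspended to 1×1010 CFU/mL. […] MPC was the lowest concentration preventing colonies. MPC/MIC ratio defined the mutant selection window.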

SA 452 biofilm formation = assay: Biofilm inhibition assay; format: cell-based, S. aureus
Procedure, shortened: as §2

fnbB = details: S. aureus; cited from earlier work
penicillinase = assay: Penicillinase inhibition assay; format: biochemical
Procedure, shortened: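 Penicillin K (10,000 U/mL) added at 2:1 to mixture, 1 h at 37 °C. Then 0.01 mol/L iodine for 15 min, back-titrated with 0.01 mol/L Na2S2O3 to colourless, starch indicator near endpoint. Thiosulfate consumed is inversely related to enzyme activity.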

[6] = test system: S. aureus biofilm formation; assay: Biofilm inhibition assay; format: cell-based
Procedure, shortened: as §2

ATCC 25923 [7] = assay: Bacterial growth curves, ATCC 25923; format: cell-based, S. aureus
Procedure, shortened: (§3)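 Cultures of ATCC 25923 and a clinical MRSA strain were diluted to 1×10^6 CFU/mL in MH broth with surfactin at 0, 1/2×MIC, MIC or 2×MIC, with an MH broth-only negative control. Tubes were shaken at 200 rpm and 35 °C for 24 h. OD600 was read at 0, 4, 8, 12 and 24 h. Runs were done in triplicate.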

ATCC 25923 [8] = assay: Microbroth dilution MIC, ATCC 25923; format: cell-based, S. aureus; details: triplicate
Procedure, shortened: as §1

SA 452 [9] = assay: Bacterial growth curves, SA 452; format: cell-based, S. aureus; details: for Growth inhibition: 24-h exposure, 0, 1/2×MIC, MIC, 2×MIC
Procedure, shortened: as §3

ATCC 25923 [10] = assay: Transmission electron microscopy; format: cell-based, S. aureus; details: 5×MIC, 1 h, control 0.05% DMSO
fnbA = details: S. aureus; cited from earlier work
SA 095 = assay: Microbroth dilution MIC, SA 095; format: cell-based, S. aureus; details: SA 095 (non-MDR), triplicate
Procedure, shortened: as §1

SA 326 = assay: Microbroth dilution MIC, SA 326; format: cell-based, S. aureus; details: SA 326 (MRSA), triplicate
Procedure, shortened: as §1

Gram-negative bacteria = assay: Efficacy against Gram-negative bacteria; format: cell-based; details: data not shown
human red blood cells = assay: Human red blood cells hemolysis assay; format: cell-based; details: 1 h, 37 °C
Procedure, shortened: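 Whole blood from healthy human volunteers was spun at 1000×g for 5 min, and the RBCs were washed three times in PBS and resuspended in PBS. RBC suspension was mixed 1:1 with serial surfactin dilutions and incubated 1 h at 37 °C, then supernatant A570 was read. Hemolysis % was scaled between 0.1% DMSO (negative) and 0.1% Triton X-100 (positive).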

SA 452 [11] = assay: Microbroth dilution MIC, SA 452; format: cell-based, S. aureus; details: SA 452 (MRSA), triplicate
Procedure, shortened: as §1

[12] = 1.5 mg/mL, ref 39 (Englerová et al)

SMILES: CC(C)CCCCCCCCC[C@@H]1CC(=O)N[C@@H](CCC(=O)O)C(=O)N[C@@H](CC(C)C)C(=O)N[C@H](CC(C)C)C(=O)N[C@@H](C(C)C)C(=O)N[C@@H](CC(=O)O)C(=O)N[C@H](CC(C)C)C(=O)N[C@@H](CC(C)C)C(=O)O1 [Surfactin, surfactin] (EL[dL]VD[dL]L; linker N-C via X1 (inferred))
- MIC (SA 366): 512 µg/mL (≈ 494 µM)
- FICI (SA 452 [1]; surfactin with ampicillin): 0.133
- Fold Change (SA 452 [1]; surfactin with ampicillin): 8
- FICI (SA 452 [1]; surfactin with ciprofloxacin): 2
- FICI (SA 452 [1]; surfactin with erythromycin): 2
- FICI (SA 452 [1]; surfactin with gentamicin): 0.25
- Fold Change (SA 452 [1]; surfactin with gentamicin): 8
- FICI (SA 452 [1]; surfactin with oxacillin): 0.156
- Fold Change (SA 452 [1]; surfactin with oxacillin): 8
- FICI (SA 452 [1]; surfactin with tetracycline): 0.133
- Fold Change (SA 452 [1]; surfactin with tetracycline): 8
- Downregulation of icaD expression (icaD; [12]): 1.85 fold
- Expression of icaD (in words) (icaD; 2×MIC, ref 28 (Liu et al)): significantly reduced the expression
- Biofilm removal rate (S. aureus biofilm; 0.2% surfactin, 4 h): 80%
- Reduction of biofilm production (S. aureus biofilm; one-quarter MIC, S. aureus): 60%
- Antibacterial activity (in words) ([2]; S. aureus from DFUs (non-MDR, MDR, MRSA) and ATCC 25923): antibacterial and bactericidal activity against S. aureus strains; also recorded: effectively inhibited the growth of S. aureus
- Difference in MICs between strains with different resistance patterns ([2]; non-MDR, MDR, MRSA, ATCC 25923): no significant difference in MICs
- Downregulation of icaA expression (icaA; [12]): 2.82 fold
- Expression of icaA (in words) (icaA; 2×MIC, ref 28 (Liu et al)): significantly reduced the expression
- FICI (ATCC 25923 [3]; surfactin with ampicillin): 0.5
- Fold Change (ATCC 25923 [3]; surfactin with ciprofloxacin): 2
- Fold Change (ATCC 25923 [3]; surfactin with erythromycin): 8
- FICI (ATCC 25923 [3]; surfactin with oxacillin): 0.25
- Fold Change (ATCC 25923 [3]; surfactin with oxacillin): 8
- FICI (ATCC 25923 [3]; surfactin with tetracycline): 0.188
- Fold Change (ATCC 25923 [3]; surfactin with tetracycline): 8
- Biofilm inhibition, dose dependence ([4]; 1/64×MIC to 2×MIC): dose-dependent inhibitory effect
- Inhibition of biofilm formation ([4]; 2×MIC, crystal violet, 24 h, 37°C): 80%
- Concentration from which biofilm inhibition starts ([4]; crystal violet, OD570, 24 h, 37°C, TSB): 1/16
- Expression of sortaseA (in words) (sortaseA): inhibit the expression
- In vitro resistance development [5]: In vitro resistance was not readily produced
- MRSA biofilm inhibition at 2×MIC (in words) (SA 452 biofilm formation; MRSA, 2×MIC): almost completely inhibited
- Biofilm inhibition, dose dependence (SA 452 biofilm formation; SA 452, 1/64×MIC to 2×MIC): dose-dependent inhibitory effect
- Inhibition of biofilm formation (SA 452 biofilm formation; SA 452, 2×MIC, crystal violet, 24 h, 37°C): more than 95%
- Concentration from which biofilm inhibition starts (SA 452 biofilm formation; SA 452, crystal violet, OD570, 24 h, 37°C, TSB): 1/16
- Expression of fnbB (in words) (fnbB): inhibit the expression
- Volume of Na2S2O3 consumed (penicillinase inhibition) (penicillinase; […], 10,000 U/mL penicillinase, 18 h, 35 °C, penicillinase-only control 0.5 mL): 2.25 mL
- Penicillinase inhibition (in words) (penicillinase; iodometry): directly inhibited penicillinase activity, but not as much as the clavulanate potassium; also recorded: significantly reduced penicillinase activity
- Biofilm inhibition at 1/16×MIC (in words) ([6]; 1/16×MIC): significantly inhibited
- Biofilm inhibition (in words) ([6]; S. aureus): significantly prevented the S. aureus biofilm formation; also recorded: dose-dependent inhibitory effect on S. aureus biofilm formation; also recorded: significantly reducing biofilm production
- Growth inhibition (ATCC 25923 [7]; 24-h exposure, 0, 1/2×MIC, MIC, 2×MIC, OD600): inhibited the growth of ATCC 25923 and SA 452 in a dose-dependent manner
- Growth inhibition at MIC and 2×MIC (ATCC 25923 [7]; MIC and 2×MIC): almost completely inhibited
- Growth reduction at half the MIC (ATCC 25923 [7]; from 4 h, 1/2×MIC): significantly reduced from 4 h
- MIC (ATCC 25923 [8]): 512 µg/mL (≈ 494 µM)
- Growth inhibition (SA 452 [9]; OD600): inhibited the growth of ATCC 25923 and SA 452 in a dose-dependent manner
- Growth inhibition (SA 452 [9]; OD600, listed as surfactin): inhibited the growth of both ATCC 25923 and SA 452 in a dose-dependent manner
- Growth inhibition at MIC and 2×MIC (SA 452 [9]; MIC and 2×MIC): almost completely inhibited
- Growth reduction at half the MIC (SA 452 [9]; from 4 h, 1/2×MIC): significantly reduced from 4 h
- Cell structure by TEM (ATCC 25923 [10]): damaged structure, leading to cell lysis and death; also recorded: irregular and collapsed surfaces, content leakage, and cell death
- Expression of fnbA (in words) (fnbA): inhibit the expression
- MIC (SA 095): 512 µg/mL (≈ 494 µM)
- MIC (SA 326): 1024 µg/mL (≈ 988 µM)
- Efficacy against Gram-negative bacteria relative to Gram-positive (Gram-negative bacteria): less than that of Gram-positive bacteria
- Hemolysis at 16×MIC (human red blood cells; 16×MIC, human RBC): > 5%
- Hemolysis below 16×MIC (human red blood cells; all concentrations less than 16×MIC, human RBC): no hemolysis was observed
- Concentration at which hemolytic activity (hemolysis > 5%) occurred (human red blood cells; human RBC in PBS, A570, Triton X-100 positive control): 16 ×MIC
- Cytotoxicity to RBCs (in words) (human red blood cells; human RBC): limited toxicity on human red blood cells; also recorded: extremely low cytotoxicity to RBCs; also recorded: very low cytotoxicity to erythrocytes
- MIC (SA 452 [11]): 512 µg/mL (≈ 494 µM)

— PMC10674630 (Diabetes, Metabolic Syndrome and Obesity, 2023)
